The data set can be described thus: Toxicity liver stage against HepG2, at 10uM. The format is cell-based. More on the design: test concentration 10 uM, cell line HepG2-A16-CD81EGFP. As to conditions: human, HepG2-A16-CD81EGFP cells; read-out: INHIBITION
The method, boiled down:
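Uninfected HepG2-A16-CD81EGFP cells, 3 × 10^3 per well, 1536-well, plated on prespotted compound at 10 μM final, parasite-free screening media added to match infected plates; puromycin 10 μM positive, DMSO 0.5% negative; run in parallel with 48 h PbLuc assay at 37 °C, 5% CO2; viability by CellTiter-Glo luminescence, normalized to controls.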
As for `CC1CCCN(CCNC(=O)c2cncnc2C(C)C)C1` (configuration not stated), the cytotoxicity at 10 µM was -10.6%. Under `COc1ccc(C(C)NC(=O)NCCCn2cncn2)cc1F` (configuration not stated) stands 2.12%. For `COCCc1noc(CN(C)c2nccc(C)n2)n1`, the cytotoxicity at 10 µM was 9.34%.

For `CC(NCc1cccc(C#N)c1)c1ccccn1` (configuration not stated), the cytotoxicity at 10 µM was -9.61%. `O=C(OCC1CCCN(C(=O)c2ccccc2)C1)c1cscn1` (configuration not stated): the cytotoxicity at 10 µM was -9.92%. Then `COc1cccc(-c2noc(-c3ccc(NCC(C)O)nc3)n2)c1OC` (configuration not stated), with -5.82%. `Cc1nnc(C2CCN(C(=O)c3ccc4[nH]ccc4c3)CC2)s1`: the cytotoxicity at 10 µM was determined as 15%. Under `Cc1cccc(CN2C[C@@H](NC(=O)C3CCC3)[C@H]3COC[C@H]32)n1` stands 4.83%; under `CCCc1nc(C)c(C(=O)NC2CCN(C3CC3)C2)s1` (configuration not stated), -7.82%.

`NC(=O)N1CCCC(c2nc(-c3cccnn3)no2)C1` (configuration not stated): the cytotoxicity at 10 µM was -1.31%. Then `COc1ccc(N2CCN(C(=O)CCn3nccc3C)C(C)C2)cc1` (configuration not stated), with 14.3%; and `Cn1cc(NC(=O)C2CC(c3ccccc3)C2)ccc1=O` (configuration not stated), with -4.42%.

For the compound `FC(F)CNc1cnc(C2CCNCC2)cn1`, the cytotoxicity at 10 µM was 0.83%. Then `CCC(C)N(C)C(=O)Nc1ccc(N2CCSCC2)cc1C` (configuration not stated), with -12.5%. Under `O=C1COC2(CCN(Cc3nccs3)CC2)CN1CC1CC1` stands 4.38%; under `Cc1nnc(CCNC(=O)[C@H]2CNC[C@@H](C(=O)N3CCCC3)C2)s1`, -113%; under `Cc1cccc(-n2cc3[nH]c(=O)n(Cc4cccc(F)c4)n3c2=O)c1`, 1.79%.

On to `CCCN1CCN(C(=O)Nc2ccccc2Cl)[C@H]2CS(=O)(=O)C[C@H]21`, for which the cytotoxicity at 10 µM is 1.54%. Under `Cc1oncc1C(=O)N1CCC2(CCN(Cc3cccnc3)C2=O)C1` (configuration not stated) stands -144%; under `O=C1[C@@H]2CCN(CC3CC3)C[C@@H]2OCCN1c1ccsc1`, 10.5%. Under `Cc1nn(C)c(N(C)C)c1CNCc1cccc(CN(C)C)c1` stands -3.01%. In the case of `CC(C)(C)c1nc(CN(CCO)Cc2cc(Br)ccc2F)no1`, the cytotoxicity at 10 µM was determined as 8.52%. In the case of `Cc1noc(CN(Cc2ccc3c(c2)OCO3)Cc2ccc(C)o2)n1`, the cytotoxicity at 10 µM was -0.194%. Consider `Cc1noc(C)c1CCC(=O)N1CCN(Cc2cscn2)CC1`, for which the cytotoxicity at 10 µM was -6.28%. Then `COC1COC2(CCN(Cc3ccc4c(c3)OCO4)CC2)C1` (configuration not stated), with 0.729%. Under `CCOc1ccc(C(=O)Nc2c(C)nc3ccc(Cl)cn3c2=O)cc1` stands -4.31%.

Turning to `Cc1noc(CN(Cc2ccc3c(c2)OCCO3)Cc2ccco2)n1`, the cytotoxicity at 10 µM was -10.8%. Then `Cc1ccc(S(=O)(=O)N2CCOc3ccccc32)cc1C(N)=O`, with 7.91%; and `COC(=O)NCC(=O)NCC(C)(C)c1cccc(Br)c1`, with -3.01%; and `CN(Cc1nc(C(F)(F)F)cs1)C(=O)CCc1cccnc1`, with 9.75%. Then `CC(=O)N1CCOC[C@H](Oc2ccc(C(F)(F)F)cc2)C1`, with 2.65%. In the case of `CN(Cc1ccc(F)cc1)[C@@H]1CN(S(=O)(=O)N(C)C)C[C@H]1O`, the cytotoxicity at 10 µM was -1.34%. Under `CCSCCn1cc(-c2ncc[nH]2)nn1` stands -41.4%. Then `COCCNC(=O)N1CCOCC1c1c(C)nn(C)c1C` (configuration not stated), with -8.18%.

On to `CC(C)CC(C(=O)N1CCCSCC1)N1CCCCC1=O` (configuration not stated), for which the cytotoxicity at 10 µM was -11%. Take `CCC(CO)N(Cc1cccnc1)Cc1ccc(-c2ccn[nH]2)s1` (configuration not stated): the cytotoxicity at 10 µM was -1.55%.

In the case of `CN(CCN1CCCC1=O)S(=O)(=O)CC1CCCC1`, the cytotoxicity at 10 µM was 10.4%. Under `c1cncc(-c2nc(C3CC3)ncc2-c2ccnc(N3CCCC3)n2)c1` stands -2.5%; under `CCN(CC)S(=O)(=O)N1CCCN(CC(=O)NC(C)C)CC1`, 2.75%; under `Cc1nc(CNCc2cccc(OC34CCCN(CC3)C4)c2)n[nH]1` (configuration not stated), -3.69%. Under `CCc1csc(C2CCCN(C(=O)C3=NN(CC)C(=O)CC3)C2)n1` (configuration not stated) stands -6.26%; under `COCC1CN(CC2CCOCC2)Cc2cn(CC3CCCC3)nc21` (configuration not stated), 5.19%; under `CC(C)N(C)C(=O)C1CSCN1S(=O)(=O)c1ccccc1F` (configuration not stated), 8.65%. In the case of `O=C(NCC(F)(F)F)C1CCCN(Cc2ccno2)C1` (configuration not stated), the cytotoxicity at 10 µM is -4.13%.

`Cc1nc(C)n(CC2CN(Cc3cc(C#N)ccc3F)CCO2)n1` (configuration not stated): the cytotoxicity at 10 µM was -1.56%. Turning to `CCc1oc(C(=O)NC(C)c2ncn[nH]2)cc1CN1CCCC1` (configuration not stated), the cytotoxicity at 10 µM was -5.92%. Then `Cc1csc(CN(C)C(=O)c2cccc(CCC(C)(C)O)c2)n1`, with -2.32%; and `COC(=O)CCn1ccc(=O)c2cc(F)ccc21`, with 0.409%. For `CN(CC(O)C1CC1)C(=O)c1ccc(-c2nc(C3CC3)n[nH]2)cc1` (configuration not stated), the cytotoxicity at 10 µM was -5.09%. As for `CNC(=O)N1CCOC(C)(c2cnn(C)c2)C1` (configuration not stated), the cytotoxicity at 10 µM was -0.717%. Then `CC(=O)N1CCN(Cc2ccco2)CC2(CC(=O)N(C)C2)C1` (configuration not stated), with -3.81%; and `CCc1noc(C(C)N2CCN(c3ccc(C#N)cc3F)CC2)n1` (configuration not stated), with -9.7%. Then `Cc1cccc(C)c1OCC(=O)N1CCOCC1c1ncon1` (configuration not stated), with -17%; and `CC(C)c1nc(C2CCCN2CCS(C)(=O)=O)no1` (configuration not stated), with 6.51%; and `Cc1ncc2c(n1)CN(CCCc1nc3ccccc3o1)CC2`, with 6.81%. With `O=C1CC(N2CCN(c3ccccc3O)CC2)C(=O)N1Cc1cccs1` (configuration not stated), the cytotoxicity at 10 µM is -0.872%. Under `O=C(Nc1cnn(Cc2ccc(Cl)cc2)c1)N[C@@H]1C=C[C@H](CO)C1` stands -2.96%; under `Cn1ccc(CS(=O)(=O)Cc2cccc(F)c2)cc1=O`, 6.83%. Regarding `CCN(Cc1ccc2c(c1)OCO2)C(=O)NC(C)Cn1ccnc1` (configuration not stated), the cytotoxicity at 10 µM was -13.2%. Under `CCCc1noc(CN2CCCC2c2ccsc2)n1` (configuration not stated) stands -18.8%; under `CC(=O)NC1Cc2ccc(S(=O)(=O)NCCNc3ccccn3)cc2C1` (configuration not stated), 0.126%.

Take `CNc1cccc(C2CCCN(C(=O)c3cncs3)C2)n1` (configuration not stated): the cytotoxicity at 10 µM was -18.3%. Then `O=C(c1ccoc1)N1CCO[C@]2(CCC[C@@H]2COCc2ccncc2)C1`, with 0.341%; and `CN(C)C(=O)COCc1cncc2c1CCN(Cc1ccccn1)C2`, with -2.51%; and `Cc1cncc(C(=O)N2CCCCC2c2nc[nH]n2)c1` (configuration not stated), with -0.229%. For `Cc1cnn(CCNCc2ccccc2OCc2ccccn2)c1`, the cytotoxicity at 10 µM stood at 3.03%.

In the case of `COCCN1C[C@@H]2CC[C@H]1CN(C(=O)CCn1cc(Cl)cn1)C2`, the cytotoxicity at 10 µM came to 7.62%. Under `O=C(N[C@@H]1CC[C@@H](N2CCCC2)[C@@H]1O)c1cc2cccc(F)c2[nH]1` stands 2.91%; under `Cc1cc(C)n(CC2CN(Cc3nc(-c4ccco4)no3)CCO2)n1` (configuration not stated), -6.58%; under `CCCc1nnsc1C(=O)N1CCN(CC(C)O)CC1` (configuration not stated), -5.3%. Under `Cn1ncc2c(NC3CCC3)nc(-c3ccncc3)nc21` stands 16.7%; under `CCN(C(=O)C(C)S(=O)(=O)Cc1nc(C)no1)c1ccccc1` (configuration not stated), 4.03%; under `CC(C)OCCCNC(=O)CS(=O)(=O)Cc1cccc(Cl)c1`, 5.44%. As to `CC1CCN(C(=O)CN2CCC(c3n[nH]c(C4CC4)n3)CC2)CC1`, the cytotoxicity at 10 µM is -0.297%. Under `COCCCNC(=O)C(C)n1cc(Br)cn1` (configuration not stated) stands 12.2%. Under `CCCC(C)NC(=O)CCN1C(=O)CCc2cc(F)ccc21` (configuration not stated) stands 8.17%; under `CNS(=O)(=O)Cc1ccc(CNc2ccc(C#N)cn2)cc1`, -6.87%; under `CC(C)c1nc(S(=O)(=O)N2CCSc3ccccc32)c[nH]1`, 2.7%.

On to `O=c1c2ccccc2nc2n1C(CSc1ccc(Br)cc1)CN2` (configuration not stated), for which the cytotoxicity at 10 µM is 6.76%. Under `COCC(=O)N1CCC2(CC1)CCn1c(-c3cccc(OC)c3)cnc12` stands -5.21%.

As to `Cc1ccc(C(=O)N2CCn3cc(CN4CCCCC4)nc3C2)o1`, the cytotoxicity at 10 µM is 4.75%.

On to `O=C(NCC1CCOCC1)[C@H]1C[C@@H]2CCN(c3nncs3)C[C@@H]2O1`, for which the cytotoxicity at 10 µM amounted to 1.73%.

Regarding `COCC1c2nnn(C)c2CCN1C(=O)CCc1cccc(OC)c1` (configuration not stated), the cytotoxicity at 10 µM was -90.4%. Under `CCCc1noc(CN2CCN(CCO)CC2)n1` stands -12.1%; under `O=c1[nH]nc2nc(N3CCSCC3)ccn12`, -13.5%. Then `Cc1occc1C(=O)N1C[C@@H]2[C@@H](C1)OCC(=O)N2Cc1cccnc1`, with 0.661%. Then `Cc1noc(C)c1CN1CC2(CCCCN2C)CC1=O` (configuration not stated), with 2.75%; and `O=C(c1[nH]nc(C2CC2)c1Cl)N1CCN(C2CC2)CC1`, with -5.58%; and `CC(C)NC(=O)N1CCN(C(=O)c2ccco2)CC2(CC(=O)N(C)C2)C1` (configuration not stated), with 6.15%. For the compound `O=C(CN1CCOc2ccc(Cl)cc21)NCCCn1ccnc1`, the cytotoxicity at 10 µM was -7.49%. With `CC(C)n1c2ccccc2c2c1cc(C(=O)N(C)C)n2C(=O)N(C)C`, the cytotoxicity at 10 µM was -95%. Then `CC(C)N1CCN(C(=O)Nc2cnc3c(cnn3C(C)C)c2)CC1`, with 6.23%; and `CCOc1ccc(C(=O)CCC(=O)NCc2csc(N)n2)cc1C`, with 7.34%. Then `CC(C)Oc1cc(N2CC[C@@H](N3CCOCC3)[C@H](O)C2)nc(N)n1`, with -2.32%; and `CCn1cncc1CNc1ccc(-c2nc(CC(C)C)no2)cn1`, with -9.07%; and `COc1ccc(CN2CC[C@H]3[C@H](CO[C@H]3CNC(=O)N(C)C)C2)cc1`, with 6.96%. Under `CCN(CC)CCCNCc1cc2cccc(C)c2[nH]c1=O` stands -7.06%.

Values taken from ChEMBL document CHEMBL4513216, “Probing the Open Global Health Chemical Diversity Library for Multistage-Active Starting Points for Next-Generation Antimalarials” (ACS Infect Dis, 2020).
